This passage reports Stability and IC50 results from ChEMBL document CHEMBL2390841, “1,1-Difluoroethyl-substituted triazolothienopyrimidines as inhibitors of a human urea transport protein (UT-B): new analogs and binding model” (Bioorg Med Chem Lett, 2013).

For series [1], the system named is Liver microsomes. Description: Metabolic stability in rat liver microsomes assessed as parent compound remaining after 30 mins. Type of series: ADME, Microsome. The settings on record: 0.5 h. Summed up:
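Compounds are incubated 30 min with rat liver microsomes plus NADPH, then organic-extracted and analysed by LCMS. Value is percent parent remaining.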
(Liver microsomes are a subcellular fraction often used to study metabolism.)

Series [2] concerns the target T1, Urea transporter 1 (Mus musculus, UniProt Q8VHL0).
T1 sequence (Q8VHL0 whole entry): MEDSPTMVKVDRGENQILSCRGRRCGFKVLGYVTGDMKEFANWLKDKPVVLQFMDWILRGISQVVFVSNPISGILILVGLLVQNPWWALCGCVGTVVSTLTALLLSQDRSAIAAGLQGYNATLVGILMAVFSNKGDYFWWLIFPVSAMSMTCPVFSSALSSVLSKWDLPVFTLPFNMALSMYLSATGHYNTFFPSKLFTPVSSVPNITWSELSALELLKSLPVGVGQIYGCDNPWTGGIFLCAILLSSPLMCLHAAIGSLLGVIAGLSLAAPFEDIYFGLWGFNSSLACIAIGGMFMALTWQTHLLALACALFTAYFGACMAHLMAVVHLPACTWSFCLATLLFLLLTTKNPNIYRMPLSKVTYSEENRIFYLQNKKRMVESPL
Description: Inhibition of UT-B in mouse acetamide-loaded erythrocyte assessed as increase of hypotonic lysis. Summed up:
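Erythrocytes preloaded with acetamide are diluted into isosmolar PBS. Hypotonic lysis is read as near-infrared light absorbance; blocking UT-B-mediated acetamide efflux increases lysis. IC50 comes from a fit to a single-site saturation model.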

The structures appear in SMILES notation.

For the compound `CCc1ccc(S(=O)(=O)c2nnn3c2nc(NCc2cccs2)c2sccc23)cc1`, in series [1], the Stability is given as < 5%. Take `CC(F)(F)c1ccc(S(=O)(=O)c2nnn3c2nc(NCC2CCC2)c2sccc23)cc1`: the half-maximal inhibitory concentration (IC50) (usually the concentration that inhibits the measured activity by half) in series [2] is > 800 nM. The Stability in series [1] came to 24%. On the same counts, the results for `CC(F)(F)c1ccc(S(=O)(=O)c2nnn3c2nc(NCc2ccco2)c2sccc23)cc1` are 353 nM and 14%. `CC(F)(F)c1ccc(S(=O)(=O)c2nnn3c2nc(NCc2ccccc2)c2sccc23)cc1`: the IC50 in series [2] was > 800 nM. In addition, the Stability in series [1] is 79%. With `CC(F)(F)c1ccc(S(=O)(=O)c2nnn3c2nc(NCC2CC2)c2sccc23)cc1`, the IC50 in series [2] is > 800 nM. The Stability in series [1] is recorded as 75%. Take `CC(F)(F)c1ccc(S(=O)(=O)c2nnn3c2nc(NCc2ccsc2)c2sccc23)cc1`: in series [2], the half-maximal inhibitory concentration (IC50) stood at 43 nM. The Stability in series [1] is reported as 47%. Consider `Cc1csc(CNc2nc3c(S(=O)(=O)c4ccc(C(C)(F)F)cc4)nnn3c3ccsc23)c1`, for which the IC50 in series [2] was determined as 38 nM. The Stability in series [1] turned out to be 22%.
